According to ChEMBL document CHEMBL3396970, “Synthesis and biological evaluation of novel 2,3-disubstituted quinoxaline derivatives as antileishmanial and antitrypanosomal agents” (Eur J Med Chem, 2015):

Legend:
Leishmania amazonensis [1] = assay: Antileishmanial activity against promastigote stage of Leishmania amazonensis WHOM/BR/75/JOSEFA after 72 hrs by hemocytometry; format: functional, organism-based
[2] = Selectivity ratio of CC50 for monkey LLC-MK2 cells to IC50 for epimastigote stage of epimastigote stage of Trypanosoma cruzi Y; format: ADME, cell-based; settings: read-out: Ratio CC50/IC50
Trypanosoma cruzi [3] = assay: Antitrypanosomal activity against epimastigote stage of Trypanosoma cruzi Y after 96 hrs by hemocytometry; format: functional, organism-based
Outline: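 Log-phase parasites (promastigotes 3-day, Warren's medium + 10% FBS, 25°C; epimastigotes 4-day, LIT + 10% FBS, 28°C) seeded at 1 × 10^6 cells/mL with compound (0.1-100 µM; DMSO ≤1%). Promastigotes read at 72 h, epimastigotes at 96 h, by hemocytometer counting. IC50 by nonlinear regression.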

[4] = Selectivity ratio of CC50 for monkey LLC-MK2 cells to EC50 for trypomastigote stage of Trypanosoma cruzi Y; format: ADME, cell-based; settings: read-out: Ratio CC50/EC50
[5] = Selectivity ratio of CC50 to IC50 for promastigote stage of Leishmania amazonensis WHOM/BR/75/JOSEFA; design: reference not given here
[6] = Selectivity ratio of CC50 for mouse J774A1 cells to IC50 for promastigote stage of Leishmania amazonensis WHOM/BR/75/JOSEFA; format: ADME, cell-based, J774.A1; settings: read-out: Ratio CC50/IC50
[7] = Selectivity ratio of CC50 for monkey LLC-MK2 cells to IC50 for epimastigote stage of epimastigote stage of Trypanosoma cruzi Y
Trypanosoma cruzi [8] = assay: Antitrypanosomal activity against trypomastigote stage of Trypanosoma cruzi Y infected in monkey LLC-MK2 cells after 96 hrs by Pizzi-Brener method; format: functional, organism-based
Trypanosoma cruzi [9] = assay: Antitrypanosomal activity against amastigote stage of Trypanosoma cruzi Y infected in monkey LLC-MK2 cells after 96 hrs by Geimsa staining-based light microscopy; format: functional, organism-based; settings: LLC-MK2, 96 h
Outline: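 LLCMK2 monolayers (2.5 x 10^5 cells/mL, 24 h, 37 °C, 5% CO2) infected with trypomastigotes at 10 per host cell for 24 h, washed, treated with compound (0.1 to 50 μM) 96 h. Methanol-fixed, Giemsa-stained, 200 cells counted; survival index (% infected × amastigotes/cell); IC50 by nonlinear regression.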

[10] = Selectivity ratio of CC50 for monkey LLC-MK2 cells to IC50 for amastigote stage of Trypanosoma cruzi Y; format: ADME, cell-based; settings: read-out: Ratio CC50/IC50
[11] = Selectivity ratio of CC50 for BALB/c mouse peritoneal macrophages to IC50 for amastigote stage of Leishmania amazonensis WHOM/BR/75/JOSEFA
Leishmania amazonensis [12] = assay: Antileishmanial activity against amastigote stage of Leishmania amazonensis WHOM/BR/75/JOSEFA infected in BALB/c mouse peritoneal macrophages after 72 hrs by Geimsa staining-based light microscopy; format: functional, organism-based

Row | SMILES | IC50 (Leishmania amazonensis [1]) [µM] | IC50 (Trypanosoma cruzi [3]) [µM] | EC50 (Trypanosoma cruzi [8]) [µM] | IC50 (Trypanosoma cruzi [9]) [µM] | IC50 (Leishmania amazonensis [12]) [µM] | selectivity ratio [2] | selectivity ratio [4] | selectivity ratio [5] | selectivity ratio [6] | selectivity ratio [7] | selectivity ratio [10] | Ratio CC50/IC50 [11]
1 | CCCCNc1nc2cc(OC)ccc2nc1S(C)(=O)=O | 32.2 | 55.3 | 41.2 |  |  | 1.6 | 2.1 | 5.5 | 5.5 | 1.6 |  | 
2 | CS(=O)(=O)c1nc2ccc(Cl)cc2nc1Cl | 0.2 | 0.3 | 6.9 | 8.6 | 3.1 | 25.9 | 4.1 | 66 | 66 | 25.9 | 0.9 | 4.3
3 | CS(=O)(=O)c1nc2ccc(Br)cc2nc1NCCO | 0.8 | 1.6 | 8.2 | 7.4 |  | 3.4 | 0.7 | 40.3 | 40.3 | 3.4 | 0.8 | 
4 | COc1ccc2nc(-c3ccccc3)c(S(C)(=O)=O)nc2c1 | 24.7 | 28.4 | 48.1 |  |  | 9.3 | 5.5 | 4.1 | 4.1 | 9.3 |  | 
5 | COc1ccc2nc(S(C)(=O)=O)c(NC3CCCCC3)nc2c1 | 14.7 | 29.1 | 23.6 |  |  | 2.7 | 3.3 | 6.5 | 6.5 | 2.7 |  | 
6 | CS(=O)(=O)c1nc2ccccc2nc1Cl | 1.6 | 0.6 | 6.4 | > 15 |  | 70.1 | 7.3 | 14.4 | 14.4 | 70.1 |  | 
7 | CS(=O)(=O)c1nc2ccccc2nc1NCCO | 2.9 | 4.2 | 22.6 |  |  | 4.4 | 0.8 | 13 | 13 | 4.4 |  | 
8 | CCCCNc1nc2cc(Cl)ccc2nc1S(C)(=O)=O | 1.4 | 2.3 | 9 |  |  | 93.4 | 23.8 | 50.6 | 50.6 | 93.4 |  | 
9 | COc1ccc2nc(Cl)c(NCc3ccccc3)nc2c1 | 24.5 | 15.9 | > 50 | > 20 | 25 | 22.2 |  | 5.4 | 5.4 | 22.2 |  | 5.3
10 | C[C@@H]1[C@H](O)[C@@H](C)/C=C/C=C/C=C/C=C/C=C/C=C/C=C/[C@H](O[C@@H]2O[C@H](C)[C@@H](O)[C@H](N)[C@@H]2O)C[C@@H]2O[C@](O)(C[C@@H](O)C[C@@H](O)[C@H](O)CC[C@@H](O)C[C@@H](O)CC(=O)O[C@H]1C)C[C@H](O)[C@H]2C(=O)O [AMPHOTERICIN B] |  |  |  |  | 0.4 |  |  |  |  |  |  | 
11 | COc1ccc2nc(NC3CCCCC3)c(SC)nc2c1 | 29.8 | 30.5 | > 50 |  |  | 8.5 |  | 1.2 | 1.2 | 8.5 |  | 
12 | COc1ccc2nc(Cl)c([S+](C)[O-])nc2c1 (stereo not drawn) | 0.8 | 0.5 | 4.2 |  | 4.6 | 39.2 | 4.4 | 27.8 | 27.8 | 39.2 |  | 4.9

The remaining molecules from weak to strong by IC50 (Leishmania amazonensis [1]), led by results:

Row | IC50 (Leishmania amazonensis [1]) [µM] | IC50 (Trypanosoma cruzi [3]) [µM] | EC50 (Trypanosoma cruzi [8]) [µM] | IC50 (Trypanosoma cruzi [9]) [µM] | IC50 (Leishmania amazonensis [12]) [µM] | SMILES | selectivity ratio [2] | selectivity ratio [4] | selectivity ratio [5] | selectivity ratio [6] | selectivity ratio [7] | selectivity ratio [10] | Ratio CC50/IC50 [11]
13 | 52.8 | 31.8 | 35 |  |  | CS/C(=C/[N+](=O)[O-])Nc1ccc(N(C)C)cc1 | 6.6 | 6 | 18.9 | 18.9 | 6.6 |  | 
14 | 30 | 36.6 | > 100 | 8.6 |  | COc1ccc(-c2nc3ccccc3nc2-c2ccc(OC)cc2)cc1 | 9 |  | 19.7 | 19.7 | 9 | 38.4 | 
15 | 27.8 | 55.4 | 24.8 |  |  | COc1ccc2nc(S(C)(=O)=O)c(NCC(C)C)nc2c1 | 1.5 | 3.3 | 3.6 | 3.6 | 1.5 |  | 
16 | 27.1 | 79.6 | > 50 |  |  | COc1ccc2nc(SC)c(NCCC(C)C)nc2c1 | 0.7 |  | 3.3 | 3.3 | 0.7 |  | 
17 | 24.4 | 63.6 | > 50 |  |  | CCCCNc1nc2cc(Cl)ccc2nc1SC | 1 |  | 4.6 | 4.6 | 1 |  | 
18 | 21.2 | 38 | 22.9 |  |  | COc1ccc2nc(S(C)(=O)=O)c(NCCC(C)C)nc2c1 | 2.6 | 4.2 |  | 5 |  |  | 
19 | 6.5 | 45.6 | 37.9 |  |  | COc1ccc2nc(Nc3ccccc3)c(Nc3ccccc3)nc2c1 | 1 | 1.2 | 4.4 | 4.4 | 1 |  | 
20 | 2.9 | 2.9 | 35.7 | 40.5 | 17.3 | COc1ccc2nc(NCCO)c(S(C)(=O)=O)nc2c1 | 25.2 | 2 | 13.3 | 13.3 | 25.2 | 1.8 | 2.2
21 | 2.9 | 2.2 | 27.7 | > 25 | 20.2 | COc1ccc2nc(NC3CCCCC3)c(S(C)(=O)=O)nc2c1 | 20.8 | 1.6 | 18.1 | 18.1 | 20.8 |  | 2.6
22 | 2.9 | 4.4 | 15.7 |  |  | CCCCNc1nc2ccccc2nc1S(C)(=O)=O | 5.5 | 1.5 | 11.4 | 11.4 | 5.5 |  | 
23 | 2.9 | 3.1 | 9.8 |  |  | COc1ccc2nc(S(C)(=O)=O)c(Cl)nc2c1 | 7.5 | 2.4 | 7.6 | 7.6 | 7.5 |  | 
24 | 2.6 | 3.1 | 11.7 | 14.9 |  | COc1ccc2nc(NCC(C)C)c(S(C)(=O)=O)nc2c1 | 22.6 | 6 | 22.8 | 22.8 | 22.6 | 4.7 | 
25 | 2.2 | 2 | 3.9 | 9.6 |  | CS(=O)(=O)c1nc2ccc(Cl)cc2nc1NC1CCCCC1 | 38.3 | 19.6 | 15 | 15 | 38.3 | 7.9 | 
26 | 1.9 | 21.4 | 20.3 |  |  | c1ccc(-c2nc3ccccc3nc2-c2ccc(OCCN3CCCCC3)cc2)cc1 | 1.8 | 1.8 | 29.6 | 29.6 | 1.8 |  | 
27 | 1.9 | 1.8 | 6.3 | 7.7 |  | C[S+]([O-])c1nc2ccc(Cl)cc2nc1NC1CCCCC1 (stereo not drawn) | 21.8 | 6.2 | 33.8 | 33.8 | 21.8 | 5.1 | 
28 | 1.6 | 2.3 | 5.6 | > 25 |  | CCCCNc1nc2cc(Br)ccc2nc1S(C)(=O)=O | 43.7 | 17.8 | 28.3 | 28.3 | 43.7 |  | 
29 | 0.1 | 0.1 | 1.7 |  | 1.5 | C[S+]([O-])c1nc2ccc(Cl)cc2nc1Cl (stereo not drawn) | 54.2 | 2.9 | 108 | 108 | 54.2 |  | 9
